Assay results as given in PubChem BioAssay AID652011 (Sanford-Burnham Center for Chemical Genomics, 2013).
Where “and” joins values, the source holds several entries; their conditions need not be identical. Equal values may be shown once. Calls of active or inactive are those of the source.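 The calls were made as follows: active = IC50 of 10 µM or lower on HIF-2a in both cell lines, but not on HIF-1a; inactive = the rest, including compounds also potent on HIF-1a.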

Legend:
Assay in all cases: HIF-1a and HIF-2a reporter inhibitors, SAR follow-up, cell-based, luminescence, MIAPaCa-2, 786-0, panel (AID 652011)
[1] = target: Endothelial PAS domain-containing protein 1 (Homo sapiens) (UniProt Q99814); conditions: MIAPaCa-2/PANC HIF reporter, luciferase luminescence, desferoxamine, overnight; HIF2a PANC cells; mean of runs
Endothelial PAS domain-containing protein 1 (Homo sapiens), sequence (Q99814 whole entry, looked up, the tested form may be a part): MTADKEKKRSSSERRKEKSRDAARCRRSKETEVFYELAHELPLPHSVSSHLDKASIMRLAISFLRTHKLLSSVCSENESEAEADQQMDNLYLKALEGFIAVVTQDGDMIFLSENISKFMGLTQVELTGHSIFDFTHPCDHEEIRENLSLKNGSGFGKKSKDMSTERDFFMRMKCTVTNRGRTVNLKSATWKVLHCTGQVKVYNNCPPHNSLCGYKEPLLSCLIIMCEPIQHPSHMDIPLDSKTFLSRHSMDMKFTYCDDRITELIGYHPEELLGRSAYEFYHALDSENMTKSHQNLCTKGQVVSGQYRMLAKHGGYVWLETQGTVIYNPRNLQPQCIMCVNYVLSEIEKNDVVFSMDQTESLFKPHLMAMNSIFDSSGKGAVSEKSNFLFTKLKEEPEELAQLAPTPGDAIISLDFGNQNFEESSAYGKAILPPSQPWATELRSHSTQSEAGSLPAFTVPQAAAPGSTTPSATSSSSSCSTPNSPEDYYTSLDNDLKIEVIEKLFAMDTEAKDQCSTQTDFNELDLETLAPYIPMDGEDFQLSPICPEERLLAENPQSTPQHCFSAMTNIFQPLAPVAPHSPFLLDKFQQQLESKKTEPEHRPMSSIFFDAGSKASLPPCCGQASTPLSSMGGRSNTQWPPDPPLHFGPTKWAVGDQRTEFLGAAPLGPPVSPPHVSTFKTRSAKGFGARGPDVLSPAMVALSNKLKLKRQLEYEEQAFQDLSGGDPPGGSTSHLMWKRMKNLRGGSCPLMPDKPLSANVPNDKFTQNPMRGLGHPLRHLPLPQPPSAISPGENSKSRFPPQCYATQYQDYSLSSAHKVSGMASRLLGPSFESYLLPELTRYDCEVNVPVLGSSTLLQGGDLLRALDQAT
Procedure, shortened: (§1)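 Probe or stimulus: desferoxamine stimulus / Schedule: overnight compound incubation at 37 °C, 10 min reagent / Dosing: compounds from 10 mM and 0.3125 mM stocks, 1% DMSO final / Signal: luciferase luminescence with One-Glo reagent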

[2] = system: HIF1a; conditions: MIAPaCa-2/PANC HIF reporter, luciferase luminescence, desferoxamine, overnight
Procedure, shortened: as §1

[3] = system: HIF2a PANC; conditions: MIAPaCa-2/PANC HIF reporter, luciferase luminescence, desferoxamine, overnight
Procedure, shortened: as §1

[4] = run 1, individual run IC50, panel line
[5] = run 2, individual run IC50, panel line

Row | SMILES | IC50 [1] | IC50 [2, 4] [µM] | IC50 [2, 5] [µM] | IC50 [3, 4] | IC50 [3, 5] [µM]
1 | CCNC(=O)CCc1nc(-c2ccccc2Cl)no1 | > 99 µM (inactive) | > 99 | > 99 | > 99 µM | > 99
2 | CC(C)c1ccc(-c2noc(CCC(=O)NC3CC3)n2)cc1 | > 99 µM (inactive) | > 99 | > 99 | > 99 µM | > 99
3 | CCCNC(=O)CCc1nc(-c2ccc(C(C)(C)C)cc2)no1 | inactive | > 99 | > 99 | > 99 µM | < 0.19
4 | CCNC(=O)CCc1nc(-c2ccc(C(C)C)cc2)no1 | > 99 µM (inactive) | > 99 | > 99 | > 99 µM | > 99
5 | CCNC(=O)CCc1nc(-c2ccccc2)no1 | > 99 µM (inactive) | > 99 | > 99 | > 99 µM | > 99
6 | CCCCc1ccc(-c2noc(CCC(=O)NC(C)(C)C)n2)cc1 | < 0.19 µM | > 99 | > 99 | < 0.19 µM | < 0.19
7 | CN(C)C(=O)CCc1nc(-c2ccc(C(C)(C)C)cc2)no1 | > 99 µM (inactive) | > 99 | > 99 | > 99 µM | > 99
8 | CC(C)NC(=O)CCc1nc(-c2ccc(C(C)(C)C)cc2)no1 | < 0.19 µM | > 99 | > 99 | < 10 µM | < 0.19
9 | CCNC(=O)CCc1nc(-c2ccc(CC)cc2)no1 | > 99 µM (inactive) | > 99 | > 99 | > 99 µM | > 99
10 | CCCCc1ccc(-c2noc(CCC(=O)NC)n2)cc1 | > 99 µM (inactive) | > 99 | > 99 | > 99 µM | > 99
11 | CC(C)(C)NC(=O)CCc1nc(-c2ccc(C(C)(C)C)cc2)no1 | 0.573 µM | > 99 | > 99 | < 0.19 µM | 0.573
12 | CCNC(=O)CCc1nc(-c2cccc(C)c2)no1 | > 99 µM (inactive) | > 99 | > 99 | > 99 µM | > 99
13 | CC(C)(C)c1ccc(-c2noc(CCC(=O)NCC3CCCO3)n2)cc1 (configuration not stated) | < 0.19 µM | > 99 | > 99 | < 0.19 µM | < 0.19
14 | CCCCc1ccc(-c2noc(CCC(=O)NC3CC3)n2)cc1 | inactive | > 99 | > 99 | > 99 µM | < 0.19
15 | O=C(CCc1nc(-c2ccccc2)no1)NC1CC1 | > 99 µM (inactive) | > 99 | > 99 | > 99 µM | > 99
16 | CCc1ccc(-c2noc(CCC(=O)NC(C)CC)n2)cc1 (configuration not stated) | > 99 µM (inactive) | > 99 | > 99 | > 99 µM | > 99
17 | CCN(CC)C(=O)CCc1nc(-c2ccc(C(C)(C)C)cc2)no1 | > 99 µM (inactive) | > 99 | > 99 | > 99 µM | > 99
18 | CCCCc1ccc(-c2noc(CCC(=O)NCC)n2)cc1 | < 0.19 µM | > 99 | > 99 | < 0.19 µM | < 0.19
19 | CNC(=O)CCc1nc(-c2ccccc2)no1 | > 99 µM (inactive) | > 99 | > 99 | > 99 µM | > 99
20 | CCNC(=O)CCc1nc(-c2cccc(F)c2)no1 | > 99 µM (inactive) | > 99 | > 99 | > 99 µM | > 99
21 | CC(C)(C)c1ccc(-c2noc(CCC(N)=O)n2)cc1 | < 0.19 µM | > 99 | > 99 | < 0.19 µM | < 0.19
22 | CC(C)(C)c1ccc(-c2noc(CCC(=O)NCc3ccco3)n2)cc1 |  | > 99 | > 99 | < 0.19 µM | 
23 | CCNC(=O)CCc1nc(-c2ccccc2C)no1 | > 99 µM (inactive) | > 99 | > 99 | > 99 µM | > 99
24 | CC(C)(C)c1ccc(-c2noc(CCC(=O)NC3CCC3)n2)cc1 | < 0.19 µM | > 99 | > 99 | < 10 µM | < 0.19
25 | CC(C)(C)c1ccc(-c2noc(CCC(=O)N3CCOCC3)n2)cc1 | > 99 µM (inactive) | > 99 | > 99 | > 99 µM | > 99
26 | CCC(C)NC(=O)CCc1nc(-c2ccccc2)no1 (configuration not stated) | > 99 µM (inactive) | > 99 | > 99 | > 99 µM | > 99
27 | CCC(C)NC(=O)CCc1nc(-c2ccc(C(C)C)cc2)no1 (configuration not stated) | > 99 µM (inactive) | > 99 | > 99 | > 99 µM | > 99
28 | CCCCc1ccc(-c2noc(CCC(=O)NC(C)CC)n2)cc1 (configuration not stated) | < 0.19 µM | > 99 | > 99 | < 0.19 µM | < 0.19
29 | CNC(=O)CCc1nc(-c2ccc(C)cc2)no1 | inactive | > 99 | > 99 | 48 µM | > 99

The next lines start with the values.

Row | IC50 [1] | IC50 [2, 4] [µM] | IC50 [2, 5] [µM] | IC50 [3, 4] | IC50 [3, 5] [µM] | SMILES
30 | > 99 µM (inactive) | > 99 | > 99 | > 99 µM | > 99 | CNC(=O)CCc1nc(-c2ccc(F)cc2)no1
31 |  | > 99 | > 99 | > 99 µM and < 10 µM | < 0.19 | CCNC(=O)CCc1nc(-c2ccc(C(C)(C)C)cc2)no1
32 | < 0.19 µM | > 99 | > 99 | < 0.19 µM | < 0.19 | CC(C)(C)c1ccc(-c2noc(CCC(=O)Nc3ccccc3)n2)cc1
33 | inactive | > 99 | > 99 | < 0.19 µM | > 99 | CNC(=O)CCc1nc(-c2ccc(C(C)(C)C)cc2)no1
34 | > 99 µM (inactive) | > 99 | > 99 | > 99 µM | > 99 | CNC(=O)CCc1nc(-c2ccc(Cl)cc2)no1
35 | > 99 µM (inactive) | > 99 | > 99 | > 99 µM | > 99 | CCc1ccc(-c2noc(CCC(=O)NC3CC3)n2)cc1
36 | < 0.19 µM | > 99 | > 99 | < 0.19 µM | < 0.19 | CNC(=O)CCc1nc(-c2ccc(C(C)C)cc2)no1
37 | > 99 µM (inactive) | > 99 | > 99 | > 99 µM | > 99 | CC(C)c1ccc(-c2noc(CCC(=O)NC(C)(C)C)n2)cc1
38 | > 99 µM (inactive) | > 99 | > 99 | > 99 µM | > 99 | O=C(O)CCc1nc(-c2ccccc2)no1
39 | > 99 µM (inactive) | > 99 | > 99 | > 99 µM | > 99 | CCNC(=O)CCc1nc(-c2c(Cl)cccc2Cl)no1
40 | < 0.19 µM | > 99 | > 99 | < 0.19 µM | < 0.19 | CC(C)CNC(=O)CCc1nc(-c2ccc(C(C)(C)C)cc2)no1
41 | > 99 µM (inactive) | > 99 | > 99 | > 99 µM | > 99 | CCc1ccc(-c2noc(CCC(=O)NC(C)(C)C)n2)cc1
42 | < 0.19 µM | > 99 | > 99 | < 10 µM | < 0.19 | C=CCNC(=O)CCc1nc(-c2ccc(C(C)(C)C)cc2)no1
43 | > 99 µM (inactive) | > 99 | > 99 | > 99 µM | > 99 | CNC(=O)CCc1nc(-c2ccc(OC)cc2)no1
44 | > 99 µM (inactive) | > 99 | > 99 | > 99 µM | > 99 | CCNC(=O)CCc1nc(-c2ccc(OCC)cc2)no1
45 | inactive | > 99 | > 99 | > 99 µM | 38.2 | CC(C)(C)c1ccc(-c2noc(CCC(=O)N3CCCCC3)n2)cc1
46 | > 99 µM (inactive) | > 99 | > 99 | > 99 µM | > 99 | CCc1ccc(-c2noc(CCC(=O)NC)n2)cc1
47 | > 99 µM (inactive) | > 99 | > 99 | > 99 µM | > 99 | CCNC(=O)CCc1nc(-c2cccc(OC)c2)no1
48 | < 0.19 µM | > 99 | > 99 | < 10 µM | < 0.19 | CC(C)(C)c1ccc(-c2noc(CCC(=O)NC3CC3)n2)cc1
49 | 1.2 µM | > 99 | > 99 | 1.72 µM | 0.673 | CCOc1ccc(-c2noc(CCC(=O)NC)n2)cc1
50 | > 99 µM (inactive) | > 99 | > 99 | > 99 µM | > 99 | CCC(C)NC(=O)CCc1nc(-c2ccc(C(C)(C)C)cc2)no1 (configuration not stated)
51 | > 99 µM (inactive) | > 99 | > 99 | > 99 µM | > 99 | CC(C)(C)NC(=O)CCc1nc(-c2ccccc2)no1
